The text below walks through data of ChEMBL document CHEMBL1140934, “Structure-activity relationships of antitubercular nitroimidazoles. 2. Determinants of aerobic activity and quantitative structure-activity relationships” (2009).

≈ marks a conversion by molar mass, not a printed value.

The subject of test [1] is Mycobacterium tuberculosis. Kind of test: Antimycobacterial activity against wild type Mycobacterium tuberculosis H37Rv ATCC 27294 after 2 weeks. Format: functional. To be noted: 336 h. In outline:
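M. tuberculosis H37Rv was grown in 7H9 with 0.05% Tween 80, 0.2% glycerol and ADC to OD650 0.2, then diluted 1:1000. It was added to 2-fold serial drug dilutions in the same medium (11 dilutions, 200 µM to 0.19 µM). Plates were incubated 2 weeks at 37°C and MIC99 read macroscopically. Three independent determinations.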

Test [2] concerns Mycobacterium tuberculosis. Kind of test: Antimycobacterial activity against wild type Mycobacterium tuberculosis H37Rv NRP-2 stage after 3 weeks under anaerobic condition. It counts as functional. To be noted: 504 h. The essentials:
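H37Rv was anaerobically adapted from OD650 0.005 in glycerol-free Dubos broth, in sealed stirred tubes (head-space ratio 0.5) for 3 weeks at 37°C. Cultures were dispensed in an anaerobic chamber onto drug (2% DMSO final) and held anaerobically 7 days at 37°C. Cells were washed, 2-fold diluted and spotted on 7H11 agar for 3 weeks. MAC: 90% reduction in visible growth. Isoniazid and metronidazole controls; CFU counts corroborated.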

Test [3] relates to Mycobacterium tuberculosis. Briefly: Ratio of Kcat/Km for Mycobacterium tuberculosis F420-dependent nitroreductase by Michaelis-Menten equation. In outline: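 Buffer was 200 mM Tris pH 8.0 with 0.01% Triton X-100 and 20 µM H2F420. H2F420 was made with recombinant Mtb FGD1, which was then heat-inactivated (65°C, 10 min) and removed by ultrafiltration. F420 came from M. smegmatis.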

`CN1C[C@@H](OCc2ccc(OC(F)(F)F)cc2)Cn2cc([N+](=O)[O-])nc21` had an MIC in test [1] of 6.25 µM (≈ 2.33 µg/mL). In test [2], this compound had an MBC of at least 100 µM. Besides, in test [3], the kcat/Km is 1020 M⁻¹ s⁻¹.

Take `O=[N+]([O-])c1cn2c(n1)OC[C@@H](NCCc1ccc(OC(F)(F)F)cc1)C2`: the MIC in test [1] turned out to be 0.16 µM (≈ 0.0596 µg/mL). In test [2], this compound showed an MBC of 6.25 µM (≈ 2.33 µg/mL). The kcat/Km in test [3] turned out to be 1830 M⁻¹ s⁻¹.

On to `O=[N+]([O-])c1cn2c(n1)NC[C@@H](OCc1ccc(OC(F)(F)F)cc1)C2`, for which, in test [1], the MIC came out at 0.8 µM (≈ 0.287 µg/mL). Further, the MBC in test [2] was found to be 125 µM (≈ 44.8 µg/mL). The kcat/Km in test [3] worked out at 4050 M⁻¹ s⁻¹.

On to `O=CN1CC(OCc2ccc(OC(F)(F)F)cc2)Cn2cc([N+](=O)[O-])nc21` (single isomer, unassigned), for which the MIC in test [1] came out at 3.2 µM (≈ 1.24 µg/mL). In test [2], this compound yielded an MBC of 25 µM (≈ 9.66 µg/mL). Also, the kcat/Km in test [3] stood at 1080 M⁻¹ s⁻¹.

In test [1], `O=[N+]([O-])c1cn2c(n1)OC[C@@H](NCc1ccc(OCc3ccccc3)cc1)C2` returned an MIC of 0.15 µM (≈ 0.0571 µg/mL). In test [2], this compound registered an MBC of 6.25 µM (≈ 2.38 µg/mL). Also, the kcat/Km in test [3] came to 3450 M⁻¹ s⁻¹.

With `O=C(COc1ccc(OC(F)(F)F)cc1)N[C@@H]1COc2nc([N+](=O)[O-])cn2C1`, the lowest concentration to inhibit growth in test [1] (MIC) was 0.05 µM (≈ 0.0201 µg/mL). Further, the MBC in test [2] came out at 62.5 µM (≈ 25.1 µg/mL). Also, in test [3], the kcat/Km came out at 283 M⁻¹ s⁻¹.

As to `O=[N+]([O-])c1cn2c(n1)CC[C@@H](OCc1ccc(OC(F)(F)F)cc1)C2`, in test [1], the MIC stood at 25 µM (≈ 8.93 µg/mL). Also, the MBC in test [2] came out at 250 µM (≈ 89.3 µg/mL). Besides, the kcat/Km in test [3] is 400 M⁻¹ s⁻¹.

`O=[N+]([O-])c1cn2c(n1)SC[C@@H](OCc1ccc(OC(F)(F)F)cc1)C2` had an MIC in test [1] of 0.8 µM (≈ 0.3 µg/mL). In test [2], the MBC turned out to be 25 µM (≈ 9.38 µg/mL). Besides, in test [3], the kcat/Km was 2430 M⁻¹ s⁻¹.

`O=[N+]([O-])c1cn2c(n1)OC[C@@H](NCc1ccc(OCc3ccc(F)cc3)cc1)C2` gave an MIC in test [1] of 0.2 µM (≈ 0.0797 µg/mL). Besides, the MBC in test [2] was 2 µM (≈ 0.797 µg/mL). In test [3], the catalytic efficiency (kcat/Km) turned out to be 7530 M⁻¹ s⁻¹.

As for `O=[N+]([O-])c1cn2c(n1)OC[C@@H](NCCCCc1ccc(OC(F)(F)F)cc1)C2`, 0.039 µM (≈ 0.0156 µg/mL) was the least that counted as inhibitory in test [1] (MIC). Besides, in test [2], the MBC came to 3.13 µM (≈ 1.25 µg/mL). For the same compound, the kcat/Km in test [3] was 8570 M⁻¹ s⁻¹.

The compound `CCCCc1ccc(CN[C@@H]2COc3nc([N+](=O)[O-])cn3C2)cc1` returned an MIC in test [1] of 0.78 µM (≈ 0.258 µg/mL). The MBC in test [2] was 50 µM (≈ 16.5 µg/mL). Further, the kcat/Km in test [3] was 900 M⁻¹ s⁻¹.

`O=[N+]([O-])c1cn2c(n1)OC[C@@H](NCCCc1ccc(OC(F)(F)F)cc1)C2` registered an MIC in test [1] of 0.078 µM (≈ 0.0301 µg/mL). The MBC in test [2] is 3.12 µM (≈ 1.21 µg/mL). Further, the kcat/Km in test [3] is 5120 M⁻¹ s⁻¹.

In test [1], `O=[N+]([O-])c1cn2c(n1)OC[C@@H](NCCCCCc1ccc(OC(F)(F)F)cc1)C2` came in with a minimal inhibitory concentration (MIC) of 0.078 µM (≈ 0.0323 µg/mL). The MBC in test [2] stood at 6.25 µM (≈ 2.59 µg/mL). For the same compound, the kcat/Km in test [3] came out at 15200 M⁻¹ s⁻¹.

In turn, `O=[N+]([O-])c1cn2c(n1)S(=O)(=O)C[C@@H](OCc1ccc(OC(F)(F)F)cc1)C2` yielded an MIC in test [1] of over 100 µM. The MBC in test [2] was 25 µM (≈ 10.2 µg/mL).

For `O=[N+]([O-])c1cn2c(n1)OC[C@@H](NCc1ccc(OC(F)(F)F)cc1)C2`, inhibition of growth in test [1] (MIC) required 0.31 µM (≈ 0.111 µg/mL). Besides, the MBC in test [2] was 12.5 µM (≈ 4.48 µg/mL). The kcat/Km in test [3] came out at 2870 M⁻¹ s⁻¹.

Regarding `O=[N+]([O-])c1cn2c(n1)[S+]([O-])C[C@@H](OCc1ccc(OC(F)(F)F)cc1)C2` (stereo partly drawn), the MIC in test [1] was over 100 µM. Further, in test [2], the MBC turned out to be 50 µM (≈ 19.6 µg/mL).

In test [1], `CC(=O)N1CC(OCc2ccc(OC(F)(F)F)cc2)Cn2cc([N+](=O)[O-])nc21` (single isomer, unassigned) gave an MIC of 6.25 µM (≈ 2.5 µg/mL). For the same compound, the MBC in test [2] was 31.2 µM (≈ 12.5 µg/mL).

The compound `O=[N+]([O-])c1cn2c(n1)OC[C@@H](NCc1ccc(OCc3ccc(OC(F)(F)F)cc3)cc1)C2` displayed an MIC in test [1] of 0.16 µM (≈ 0.0743 µg/mL). Moreover, in test [2], the MBC is 1.56 µM (≈ 0.724 µg/mL). For the same compound, the kcat/Km in test [3] came to 1230 M⁻¹ s⁻¹.

`O=[N+]([O-])c1cn2c(n1)OC[C@@H](OCc1ccc(OC(F)(F)F)cc1)C2` [PRETOMANID]: it took 0.8 µM (≈ 0.287 µg/mL) to inhibit growth in test [1] (MIC). Moreover, the minimum bactericidal concentration (MBC) in test [2] amounted to 6.25 µM (≈ 2.25 µg/mL). In addition, the specificity constant (kcat/Km) in test [3] was found to be 2580 M⁻¹ s⁻¹.

With `N[C@@H]1COc2nc([N+](=O)[O-])cn2C1`, the MIC in test [1] is over 100 µM. The compound also yielded an MBC in test [2] of over 500 µM.

Take `O=[N+]([O-])c1cn2c(n1)SC[C@H](OCc1ccc(OC(F)(F)F)cc1)C2`: it took 50 µM (≈ 18.8 µg/mL) to inhibit growth in test [1] (MIC). In test [2], this compound yielded an MBC of 50 µM (≈ 18.8 µg/mL).
